{"source": "paper PMC4721220", "about": "(Expert opinion on investigational drugs, 2013)", "key": {"male or female rats": {"tested_on": "male or female rats", "test": "Behavioral safety", "format": "in vivo, rat"}, "mouse": {"tested_on": "mouse", "test": "Mouse micronucleus assay", "settings": "in vivo"}, "[1]": {"test": "Compatibility with human blood, serum and plasma in vitro", "settings": "concentrations up to 3 mg/ml in vitro"}, "hERG channel": {"target": "hERG channel (Homo sapiens, UniProt Q12809)", "sequence (Q12809 whole entry)": "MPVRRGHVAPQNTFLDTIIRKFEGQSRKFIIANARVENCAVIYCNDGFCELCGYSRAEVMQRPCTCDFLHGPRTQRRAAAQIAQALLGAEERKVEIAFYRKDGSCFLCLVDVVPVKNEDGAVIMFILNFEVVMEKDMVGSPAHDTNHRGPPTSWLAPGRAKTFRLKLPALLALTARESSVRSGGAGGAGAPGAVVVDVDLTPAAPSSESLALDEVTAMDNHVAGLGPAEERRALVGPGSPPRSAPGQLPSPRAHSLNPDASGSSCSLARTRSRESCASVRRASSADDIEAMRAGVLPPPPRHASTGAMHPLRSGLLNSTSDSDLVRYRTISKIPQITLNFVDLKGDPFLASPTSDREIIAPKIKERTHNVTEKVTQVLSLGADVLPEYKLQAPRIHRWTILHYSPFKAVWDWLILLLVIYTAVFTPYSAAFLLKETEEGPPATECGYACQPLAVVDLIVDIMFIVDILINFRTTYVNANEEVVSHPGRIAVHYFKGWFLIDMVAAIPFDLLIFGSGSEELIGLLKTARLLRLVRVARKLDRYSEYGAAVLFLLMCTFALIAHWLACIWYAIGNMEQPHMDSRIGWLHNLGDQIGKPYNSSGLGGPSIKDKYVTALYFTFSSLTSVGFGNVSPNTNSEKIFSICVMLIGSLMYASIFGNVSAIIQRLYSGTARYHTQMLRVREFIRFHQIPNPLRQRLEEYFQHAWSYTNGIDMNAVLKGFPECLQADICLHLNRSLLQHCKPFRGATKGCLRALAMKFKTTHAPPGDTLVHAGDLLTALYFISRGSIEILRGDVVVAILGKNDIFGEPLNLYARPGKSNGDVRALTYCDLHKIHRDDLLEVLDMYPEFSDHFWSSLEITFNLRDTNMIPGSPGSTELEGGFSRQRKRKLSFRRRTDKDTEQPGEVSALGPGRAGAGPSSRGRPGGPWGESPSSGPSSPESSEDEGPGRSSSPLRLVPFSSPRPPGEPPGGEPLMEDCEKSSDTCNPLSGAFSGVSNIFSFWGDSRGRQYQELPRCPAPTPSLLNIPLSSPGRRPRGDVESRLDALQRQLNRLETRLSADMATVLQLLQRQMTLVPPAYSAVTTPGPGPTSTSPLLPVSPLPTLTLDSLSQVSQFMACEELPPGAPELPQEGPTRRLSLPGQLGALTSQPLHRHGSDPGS", "test": "hERG assay", "format": "cell-based", "settings": "concentrations up to 5 mM"}, "[2]": {"test": "Plasma pharmacokinetics in rats", "format": "in vivo, rat"}, "[3]": {"tested_on": "subjects with major depressive disorder", "test": "Phase IIa safety", "format": "in vivo, human", "summary_of_the_method": "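Randomized, double-blind, placebo-controlled, parallel-group trial at 12 US centres (116 adults). Subjects had MDD by SCID and <25% response (ATRQ) to antidepressants in the current episode, followed by a 14-day antidepressant washout. Each received a single IV infusion over 3–15 min of normal saline or 1, 5, 10 or 30 mg/kg test compound. Subjects stayed ≥24 h in unit, with continuous ECG and pulse oximetry to 4 h, then follow-up visits.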"}, "[4]": {"test": "Phase I safety and pharmacokinetics study in normal human volunteers", "format": "in vivo", "settings": "for t1/2 initial / AUC(0-inf) / Cmax / clearance: plasma; for t1/2 initial: normal human volunteers, Mean ± SEM, n = 4; for Vd / AUC(0-inf) / Cmax / clearance: human, iv; for Vd: in vivo", "summary_of_the_method": "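Normal volunteers received a single IV dose via the antecubital vein, over a dose range of 0.5–25 mg/kg. Plasma Cmax and AUC were determined, with n = 4 subjects per dose, reported as Mean ± SEM.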"}, "[5]": {"tested_on": "conscious instrumented dogs", "test": "Cardiovascular safety in conscious instrumented dogs", "format": "in vivo, dog", "settings": "single IV bolus doses up to 500 mg/kg"}, "conscious rats": {"tested_on": "conscious rats", "test": "Respiratory safety, plethysmography in conscious rats", "format": "in vivo, rat", "settings": "single IV bolus dose up to 415 mg/kg, the highest dose evaluated"}, "mouse lymphoma": {"tested_on": "mouse lymphoma", "test": "Mouse lymphoma assay", "format": "cell-based"}, "dogs [6]": {"tested_on": "dogs", "test": "90-day twice-weekly IV repeated-dose study in dogs", "format": "in vivo, dog", "settings": "up to 200 mg/kg (highest evaluated)"}, "rats [7]": {"tested_on": "rats", "test": "90-day twice-weekly IV repeated-dose study in rats", "format": "in vivo, rat", "settings": "up to 300 mg/kg (highest evaluated)"}, "[8]": {"tested_on": "dog-isolated Purkinje fibers", "test": "Electrophysiology in dog-isolated Purkinje fibers", "format": "cell-based", "settings": "concentrations up to 1 mM, the highest evaluated"}, "dogs [9]": {"tested_on": "dogs", "test": "Single-dose IV toxicology study in dogs", "format": "in vivo, dog", "summary_of_the_method": "(§1)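 Single IV doses up to 1000 mg/kg were given to rats and dogs. End-points were clinical observations, body weight, clinical chemistry, hematology, urinalysis, and gross and microscopic pathology.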"}, "rats [10]": {"tested_on": "rats", "test": "Pentylenetetrazole convulsant activity", "format": "in vivo, rat", "settings": "single dose 500 mg/kg IV, 60 min following pentylenetetrazole administration"}, "[11]": {"test": "Plasma pharmacokinetics in dogs", "format": "in vivo, dog"}, "rats [12]": {"tested_on": "rats", "test": "Single-dose IV toxicology study in rats", "format": "in vivo, rat", "summary_of_the_method": "as §1"}, "[13]": {"settings": "twice-weekly dosing for 3 months"}}, "note": "Where a SMILES comes first, the peptide text is derived from it.", "data": [{"smiles": "C[C@@H](O)[C@H](N)C(=O)N1CCC[C@H]1C(=O)N1CCC[C@H]1C(=O)N[C@H](C(N)=O)[C@@H](C)O", "note": "[GLYX-13] (H-TPPT-NH2)", "values": [{"measurement": "hyperlocomotion (signal for psychotomimetic effects)", "setting": "male or female rats; any dose evaluated", "result": "did not induce hyperlocomotion"}, {"measurement": "adverse behavioral responses", "setting": "male or female rats; single doses up to 500 mg/kg IV, the highest dose evaluated, male or female rats", "result": "No adverse behavioral responses"}, {"measurement": "motor coordination", "setting": "male or female rats; up to 500 mg/kg IV, male or female rats", "result": "did not affect motor coordination"}, {"measurement": "mouse micronucleus assay", "setting": "mouse", "result": "inactive"}, {"measurement": "compatibility with human blood, serum, and plasma", "setting": "[1]", "result": "completely compatible"}, {"measurement": "current through the hERG channel", "setting": "hERG channel", "result": "did not affect current through the hERG channel"}, {"measurement": "plasma half-life", "setting": "[2]; 30 – 300 mg/kg IV", "result": "2 to 3", "unit": "min"}, {"measurement": "half-life after repeated dosing", "setting": "[2]; [13]", "result": "retained its short half-life"}, {"measurement": "suicidality (Columbia-Suicide Severity Rating Scale)", "setting": "[3]; 14- or 28-day course of observation following dosing", "result": "did not cause any increase in suicidality"}, {"measurement": "BPRS+ score (psychotomimetic effects)", "setting": "[3]; any time following dosing", "result": "did not increase BPRS+ score"}, {"measurement": "treatment-related serious adverse events", "setting": "[3]; single IV dose 1, 5, 10 or 30 mg/kg", "result": "No treatment-related serious adverse events"}, {"measurement": "t1/2 initial", "setting": "[4]; 1 mg/kg IV", "result": "4.7 ± 0.5", "unit": "min"}, {"measurement": "t1/2 initial", "setting": "[4]; 5 mg/kg IV", "result": "7.4 ± 0.9", "unit": "min"}, {"measurement": "t1/2 initial", "setting": "[4]; 10 mg/kg IV", "result": "9.0 ± 0.6", "unit": "min"}, {"measurement": "t1/2 initial", "setting": "[4]; 20 mg/kg IV", "result": "14.0 ± 2.1", "unit": "min"}, {"measurement": "increase of Cmax with dose", "setting": "[4]; dose range 0.5 – 10 mg/kg IV", "result": "supralinearly"}, {"measurement": "increase of AUC with dose", "setting": "[4]; dose range 0.5 – 25 mg/kg IV", "result": "supralinearly"}, {"measurement": "increase of Cmax with dose", "setting": "[4]; dose range 10–25 mg/kg IV", "result": "linearly"}, {"measurement": "Vd", "setting": "[4]; 1 mg/kg", "result": "0.17 ± 0.03", "unit": "L/kg"}, {"measurement": "Vd", "setting": "[4]; 5 mg/kg", "result": "0.31 ± 0.14", "unit": "L/kg"}, {"measurement": "Vd", "setting": "[4]; 10 mg/kg", "result": "0.12 ± 0.01", "unit": "L/kg"}, {"measurement": "Vd", "setting": "[4]; 20 mg/kg", "result": "0.1 ± 0.03", "unit": "L/kg"}, {"measurement": "AUC(0-inf)", "setting": "[4]; 1 mg/kg", "result": 533, "unit": "ng·h/mL"}, {"measurement": "Cmax", "setting": "[4]; 1 mg/kg", "result": "5.2 ± 0.9", "unit": "µg/mL"}, {"measurement": "clearance", "setting": "[4]; 1 mg/kg", "result": 33.7, "unit": "mL/min/kg"}, {"measurement": "AUC(0-inf)", "setting": "[4]; 5 mg/kg", "result": 4800, "unit": "ng·h/mL"}, {"measurement": "Cmax", "setting": "[4]; 5 mg/kg", "result": "26 ± 11", "unit": "µg/mL"}, {"measurement": "clearance", "setting": "[4]; 5 mg/kg", "result": 34.8, "unit": "mL/min/kg"}, {"measurement": "AUC(0-inf)", "setting": "[4]; 10 mg/kg", "result": 19400, "unit": "ng·h/mL"}, {"measurement": "Cmax", "setting": "[4]; 10 mg/kg", "result": "100 ± 21", "unit": "µg/mL"}, {"measurement": "clearance", "setting": "[4]; 10 mg/kg", "result": 9, "unit": "mL/min/kg"}, {"measurement": "AUC(0-inf)", "setting": "[4]; 20 mg/kg", "result": 67200, "unit": "ng·h/mL"}, {"measurement": "Cmax", "setting": "[4]; 20 mg/kg", "result": "182 ± 56", "unit": "µg/mL"}, {"measurement": "clearance", "setting": "[4]; 20 mg/kg", "result": 5, "unit": "mL/min/kg"}, {"measurement": "heart rate, blood pressure, ECG parameters", "setting": "[5]", "result": "nor did GLYX-13 administered at single IV bolus doses up to 500 mg/kg affect heart rate, blood pressure, or any ECG parameter"}, {"measurement": "respiratory parameters", "setting": "conscious rats", "result": "nor did GLYX-13 affect any respiratory parameter"}, {"measurement": "mouse lymphoma assay", "setting": "mouse lymphoma", "result": "inactive"}, {"measurement": "tolerability, repeated dose", "setting": "dogs [6]", "result": "well tolerated"}, {"measurement": "tolerability, repeated dose", "setting": "rats [7]", "result": "well tolerated"}, {"measurement": "electrophysiological parameters in Purkinje fibers", "setting": "[8]", "result": "did not significantly alter any of the electrophysiological parameters"}, {"measurement": "Ames mutagenesis", "setting": "Ames mutagenesis assay", "result": "inactive"}, {"measurement": "tolerability, single doses", "setting": "dogs [9]; doses up to 500 mg/kg IV", "result": "well tolerated"}, {"measurement": "toxicology findings, single dose", "setting": "dogs [9]; doses up to 1000 mg/kg IV", "result": "No observational, body weight, clinical chemistry, hematology, urinalysis, or gross or microscopic pathological signals were observed"}, {"measurement": "convulsant activity", "setting": "rats [10]", "result": "did not affect convulsant activity"}, {"measurement": "plasma half-life", "setting": "[11]; 20 – 200 mg/kg IV", "result": "5 to 8", "unit": "min"}, {"measurement": "half-life after repeated dosing", "setting": "[11]; [13]", "result": "retained its short half-life"}, {"measurement": "tolerability, single doses", "setting": "rats [12]; doses up to 500 mg/kg IV", "result": "well tolerated"}, {"measurement": "toxicology findings, single dose", "setting": "rats [12]; doses up to 1000 mg/kg IV", "result": "No observational, body weight, clinical chemistry, hematology, urinalysis, or gross or microscopic pathological signals were observed"}]}]}
